Data reported in ChEMBL document CHEMBL4334429, “Rational design of novel amphipathic antimicrobial peptides focused on the distribution of cationic amino acid residues” (Medchemcomm, 2019).
Blank lines part the entries; values can stand above or below the substance they belong to. Active and inactive are the calls of the source. The rule behind the calls is not given here.

How the values were obtained:
Escherichia coli [1] = experiment: Antibacterial activity against Escherichia coli NBRC 3972 after 18 hrs by broth microdilution method; assay type: functional; details: NBRC 3972, 18 h
Summary of the method: (§1)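 Bacteria grown to mid-log phase in LB medium at 37 °C. Peptides 2-fold serially diluted from 200 μM to 1.56 μM and mixed 1:1 with inoculum of 10^6 CFU per mL. Incubation 18 h at 35 °C. MIC is the lowest concentration giving complete growth inhibition by visual inspection […].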

Erythrocyte = experiment: Hemolytic activity in human RBC after 3 hrs; assay type: ADME, cell-based
Summary of the method: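 Human red blood cells from Japanese Red Cross volunteers, washed three times and resuspended in PBS. Mixed 1:1 with diluted peptide and incubated 3 h at 37 °C. After centrifugation, supernatant absorbance read at 535 nm. Triton X-100 and M-lycotoxin served as positive controls.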

Escherichia coli [2] = experiment: Antibacterial activity against Escherichia coli DH5[alpha] after 18 hrs by broth microdilution method; assay type: functional; summary of the method: as §1
Proteus vulgaris = experiment: Antibacterial activity against Proteus vulgaris NBRC 3045 after 18 hrs by broth microdilution method; assay type: functional; details: NBRC 3045, 18 h; summary of the method: as §1
Pseudomonas aeruginosa = experiment: Antibacterial activity against Pseudomonas aeruginosa NBRC 13725 after 18 hrs by broth microdilution method; assay type: functional; details: NBRC 13275, 18 h, in the assay text read “NBRC 13275” for “NBRC 13725”; summary of the method: as §1
Staphylococcus aureus = experiment: Antibacterial activity against Staphylococcus aureus after 18 hrs by broth microdilution method; assay type: functional; summary of the method: as §1
[3] = system: Staphylococcus epidermidis; experiment: Antibacterial activity against Staphylococcus epidermidis after 18 hrs by broth microdilution method; assay type: functional; summary of the method: as §1
TIG-3 [4] = experiment: Cytotoxicity against human TIG3 at 100 uM after 72 hrs by WST-8 assay; assay type: cell-based; details: tig-3, 72 h
Summary of the method: (§2)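 Human normal fibroblast TIG-3 cells kept in DMEM with 10% FBS and 100 μg ml–1 kanamycin. Seeded at 5 × 10^3 cells per well, treated 24 h later for 72 h. WST-8 reagent then added for 0.5 h at 37 °C, 5% CO2, and absorbance read at 450 nm. Means ± SD, n = 4.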

Lipid bilayer = experiment: Induction of membrane disruption in PG/CL/PE unilamellar vesicles assessed as increase in carboxyfluorescein leakage at 6.25 uM by fluorescence assay
Summary of the method: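 E. coli-mimic liposomes of PG/CL/PE (2 : 1 : 7, w/w) loaded with 50 mM carboxyfluorescein in 20 mM Tris-HCl, pH 7.4; free dye removed by Sephadex G-50 gel filtration. Peptide added at 6.25 μM and leakage read by fluorescence. Release (%) = (Fobs−F0)/(F100−F0) × 100, with 100% set by Triton X-100.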

TIG-3 [5] = experiment: Cytotoxicity against human TIG3 at 1 to 100 uM after 72 hrs by WST-8 assay; assay type: cell-based; details: tig-3, 72 h; summary of the method: as §2

Substance: H-IWLTALKFLGKHAAKHLAKQQLSKL-NH2
- IC50 (Erythrocyte): 0.78 µM

Substance: H-KKKKKKKKKGGGLLALLALLA-NH2
- MIC (Escherichia coli [1]): 6.25 µM
- IC50 (Erythrocyte): 25 µM
- MIC (Escherichia coli [2]): 12.5 µM
- MIC (Proteus vulgaris): > 100 µM
- MIC (Pseudomonas aeruginosa): 6.25 µM
- MIC (Staphylococcus aureus): 12.5 µM
- MIC [3]: 6.25 µM
- Activity (TIG-3 [4]): Toxic
- Activity (Lipid bilayer): Active

Substance: H-KKKLAKLKLGAKLKLKGKLGA-NH2
- MIC (Escherichia coli [1]): 12.5 µM
- IC50 (Erythrocyte): 100 µM
- MIC (Escherichia coli [2]): 25 µM
- MIC (Proteus vulgaris): > 100 µM
- MIC (Pseudomonas aeruginosa): 3.12 µM
- MIC (Staphylococcus aureus): 100 µM
- MIC [3]: 6.25 µM
- Activity (TIG-3 [5]): Non-Toxic
- Activity (Lipid bilayer): Active

The remaining substances from weak to strong by MIC (Escherichia coli [1]), led by results:

- MIC (Escherichia coli [1]): 3.12 µM
- MIC (Escherichia coli [2]): 3.12 µM
- MIC (Proteus vulgaris): > 100 µM
- MIC (Pseudomonas aeruginosa): 12.5 µM
- MIC (Staphylococcus aureus): 100 µM
- MIC [3]: 25 µM
Substance: H-GIGKFLHSAKKFGKAFVGEIMNS-NH2
- IC50 (Erythrocyte): > 100 µM

- MIC (Escherichia coli [1]): 3.12 µM
- MIC (Escherichia coli [2]): 3.12 µM
- MIC (Proteus vulgaris): > 100 µM
- MIC (Pseudomonas aeruginosa): 1.56 µM
- MIC (Staphylococcus aureus): 12.5 µM
- MIC [3]: 1.56 µM
- Activity (Lipid bilayer): Active
Substance: H-KLLKKAGKLLKKAGKLLKKAG-NH2
- IC50 (Erythrocyte): > 100 µM
- Activity (TIG-3 [5]): Non-Toxic
